Measured values published in ChEMBL document CHEMBL2407075, “Sulphonamido-quinoxalines: search for anticancer agent” (Eur J Med Chem, 2013).

Key:
Format in all cases: functional
SK-MEL-2 [1] = assay: Growth inhibition of human SK-MEL-2 cells assessed as cell growth at 10^-4 M after 48 hrs by sulforhodamine B assay; settings: SK-MEL-2, 48 h, read-out: Activity
SK-MEL-2 [2] = assay: Growth inhibition of human SK-MEL-2 cells assessed as cell growth at 10^-6 M after 48 hrs by sulforhodamine B assay; settings: SK-MEL-2, 48 h, read-out: Activity
SK-MEL-28 = assay: Growth inhibition of human SK-MEL-28 cells assessed as cell growth at 10^-7 M after 48 hrs by sulforhodamine B assay; settings: SK-MEL-28, 48 h, read-out: Activity
CCRF-CEM = assay: Growth inhibition of human CCRF-CEM cells assessed as cell growth at 10^-7 M after 48 hrs by sulforhodamine B assay; settings: read-out: Activity
MDA-MB-231 = assay: Growth inhibition of human MDA-MB-231 cells after 48 hrs by sulforhodamine B assay; settings: MDA-MB-231, 48 h
HT-29 = assay: Growth inhibition of human HT-29 cells after 48 hrs by sulforhodamine B assay; settings: HT-29, 48 h
Method in brief: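 Adherent cells in RPMI 1640 with 5% FBS and 2 mM L-glutamine were plated at 5000–40,000 cells/well and grown 24 h. Five concentrations (0.01–100 µM, DMSO stock) were added for 48 h at 37 °C. Cells were fixed with cold TCA (10% final) and stained with SRB, read at 515 nm. GI50 came from log concentration–growth curves against time-zero and control plates.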

Compound	growth at 100 µM (SK-MEL-2 [1])	growth at 1 µM (SK-MEL-2 [2])	growth at 0.1 µM (SK-MEL-28)	growth at 0.1 µM (CCRF-CEM)	GI50 (MDA-MB-231)	GI50 (HT-29)	CC50 (HT-29; read-out: LC50 (the source's name))
O=S(=O)(Nc1ccc(Cl)cc1)c1ccc2nc(-c3ccccc3)c(-c3ccccc3)nc2c1	69%	99%	96%	91%			
O=S(=O)(Nc1ccccn1)c1ccc2nc(-c3ccccc3)c(-c3ccccc3)nc2c1					1820 nM	1780 nM	> 100000 nM
